Experimental data taken from publication PMC5835416 (Biochimica et biophysica acta, 2018).
Read-outs that look alike come from different tables or passages of the source.

What was measured:
[1] = Centrifugal precipitation of lipid in buffer without protein; assay type: physicochemical; details: 10 mM Na-phosphate pH 7.3; ~196,000 × g
tear lipocalin [2] = target: T1, tear lipocalin (Homo sapiens, UniProt P31025); assay type: binding
Outline: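 Incubated 25°C 30 min or 34°C 16 h, then centrifuged ~196,000 × g, 1 h, same temperature. Bound (supernatant) and precipitated ligand quantified by absorbance via extinction coefficients. Lysozyme 10 μM as negative control. Triplicate means fitted to hyperbola and Hill equation.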

tear lipocalin [3] = target: T1, tear lipocalin; test: Fluorescence binding assay with NBD-labeled lipids; details: 1 μM tear lipocalin; for fluorescence in the presence of tear lipocalin compared to the unbound label: 1 μM ligand; for Kd: apparent, pH 7.3
Outline: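 After equilibration, fluorescence spectra recorded at 20°C, λex 420 nm. Relative intensity at 523 nm used to compute bound label. Triplicate runs, means taken. B/P versus unbound lipid fitted by nonlinear regression to a rectangular hyperbola or Hill equation, giving apparent Kd and n.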

tear lipocalin [4] = target: T1, tear lipocalin; test: DAUDA displacement fluorescence assay; assay type: binding; details: end of titration
tear lipocalin [5] = target: T1, tear lipocalin; test: Linear spectral summation; assay type: binding; details: apparent, tear lipocalin 10 μM, pH 7.3
Outline: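 Each spectrum fitted as linear sum of bound reference (2 μM ligand + 10 μM protein), unbound reference (2 μM ligand in buffer) and baseline, yielding bound and free ligand. Triplicate means fitted to hyperbola or Hill equation.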

[6] = apparent, Hill equation fit, 10 μM (C6) or 20 μM (C12) tear lipocalin, 10 mM sodium phosphate pH 7.3
[7] = apparent, hyperbola fit, 10 μM (C6) or 20 μM (C12) tear lipocalin, 10 mM sodium phosphate pH 7.3

T1 sequence (P31025 19-176): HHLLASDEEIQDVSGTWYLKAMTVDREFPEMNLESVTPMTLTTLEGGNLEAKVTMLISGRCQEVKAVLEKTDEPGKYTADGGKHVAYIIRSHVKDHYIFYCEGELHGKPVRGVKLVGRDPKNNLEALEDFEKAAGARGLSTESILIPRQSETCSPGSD

**Q.** For `CCCCCCCCCCCCC/C=C/[C@@H](O)[C@H](CO)NC(=O)CCCCCCCCCCCNc1ccc([N+](=O)[O-])c2nonc12` [C12-NBD ceramide, N-[12-[(7-nitro-2-1,3-benzoxadiazol-4-yl)amino]dodecanoyl]-D-erythro-sphingosine], which precipitation in buffer [1] is on record?
**A.** complete precipitation

**Q.** And the Kd (tear lipocalin [2]; [6])?
**A.** 1060 nM

**Q.** What about the Kd (tear lipocalin [2]; [7]) of the same compound?
**A.** 1230 nM

**Q.** What about the Kd (tear lipocalin [2]; read-out: apparent dissociation constant (Kd), fit not named) of the same compound?
**A.** 1200 nM

**Q.** And the “fluorescence in the presence of tear lipocalin compared to the unbound label” value (tear lipocalin [3])?
**A.** enhanced fluorescence

**Q.** And the Kd (tear lipocalin [3]; Hill equation fit)?
**A.** 100 nM

**Q.** What about the Kd (tear lipocalin [3]; hyperbola fit) of the same compound?
**A.** 130 nM

**Q.** Which “residual DAUDA fluorescence compared with stearic acid” value (tear lipocalin [4]) does the source give for `CCCCCCCCCCCCC/C=C/[C@@H](O)[C@H](CO)NC(=O)CCCCCCCCCCCCCCCCC` [C18-ceramide, ceramide-N-(octadecanoyl) sphing-4-enine, also known as N-stearoyl-D-erythro-sphingosine] here?
**A.** twice as great

**Q.** For `CCCCCCCCCCCCC/C=C/[C@@H](O)[C@H](CO)NC(=O)CCCCCNc1ccc([N+](=O)[O-])c2nonc12` [C6-NBD ceramide, N-[6-[(7-nitro-2-1,3-benzoxadiazol-4-yl)amino]hexanoyl]-D-erythro-sphingosine], which precipitation in buffer [1] is on record?
**A.** complete precipitation

**Q.** And the Kd (tear lipocalin [5]; Hill equation fit)?
**A.** 70 nM

**Q.** And the Kd (tear lipocalin [5]; hyperbola fit)?
**A.** 60 nM

**Q.** And the Kd (tear lipocalin [2]; [6])?
**A.** 290 nM

**Q.** What about the Kd (tear lipocalin [2]; [7]) of the same compound?
**A.** 320 nM

**Q.** What about the “apparent dissociation constant (Kd)” value (tear lipocalin [2]; fit not named) of the same compound?
**A.** sub-micromolar

**Q.** And the “fluorescence in the presence of tear lipocalin compared to the unbound label” value (tear lipocalin [3])?
**A.** enhanced fluorescence

**Q.** And the Kd (tear lipocalin [3]; Hill equation fit)?
**A.** 80 nM

**Q.** And the Kd (tear lipocalin [3]; hyperbola fit)?
**A.** 80 nM
